We go through 18 compounds from ChEMBL document CHEMBL1121839, “Synthesis of spiro[isobenzofuran-1(3H),4'-piperidines] as potential central nervous system agents. 6. Synthesis, 13C NMR, and biological evaluation of cis- and trans-4-amino-3'-arylspiro[cyclohexane-1,1'(3'H)-isobenzofuran] derivatives” (1981).

What all share (format): functional
The subject of test [1] is Mus musculus. The test is described as follows: Inhibition of tetrabenazine-induced ptosis in mice following i.p. administration. To be noted: ip. Summed up:
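Male CD-1 mice, groups of five, received compound i.p.; tetrabenazine methanesulfonate 40 mg/kg i.p. followed 30 min later. After another 30 min, mice were housed singly and ptosis was scored (eyes closed 2, half open 1, open 0). ED50 and 95% confidence intervals came from linear regression of ptosis scores.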

Test [2] has as its system Rattus norvegicus. The test is described as follows: Percent potentiation of L-5-hydroxytryptophan-induced seizures (head-twitching) at 10 mg/kg i.p. in rats. To be noted: route intraperitoneal. The essentials: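 Male Wistar rats, groups of six, got pargyline HCl 75 mg/kg s.c. 4 h before testing and test drug i.p. (10 mL/kg) 30 min before. L-5-hydroxytryptophan 1 mg/kg i.p. in distilled water was then given. Rats were observed 5 min later for head motion and coarse tremors; continuous forelimb clonus counted as potentiation, normalized as percent versus vehicle control.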

In test [3] the test system is Rattus norvegicus. The experiment in a line: Effective concentration required for potentiation of L-5-hydroxytryptophan-induced seizures (head-twitching) in rats (administered intraperitoneally). To be noted: ip. Summed up:
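Male Wistar rats, groups of six, pretreated with pargyline HCl 75 mg/kg sc 4 h before testing. Test drug given ip (10 mL/kg) 30 min before testing, then L-5-hydroxytryptophan 1 mg/kg ip in distilled water. Head motion and coarse tremors were scored 5 min later, with continuous forelimb clonus counted as potentiation. Results are expressed as normalized percent potentiation versus vehicle control.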

In test [1], `CN(C)[C@H]1CC[C@]2(CC1)OCc1ccccc12` showed an ED50 of more than 20 mg/kg. Further, in test [2], the Potentiation is 0%.

`CC1O[C@]2(CC[C@@H](N(C)C)CC2)c2ccccc21` (stereo not given in full) registered an ED50 in test [1] of 20 mg/kg. The Potentiation in test [2] amounted to 0%.

Turning to `CN[C@H]1CC[C@]2(CC1)OC(c1ccc(Cl)cc1)c1ccccc12` (stereo not given in full), the 50% effective dose (ED50) in test [1] is more than 20 mg/kg. For the same compound, the Potentiation in test [2] stood at 0%.

`CCCC1(c2ccccc2)O[C@]2(CC[C@@H](N(C)C)CC2)c2ccccc21` (stereo not given in full) yielded an ED50 in test [1] of more than 20 mg/kg. Also, the Potentiation in test [2] is 0%.

In test [1], `CN(C)[C@H]1CC[C@@]2(CC1)OC(c1ccccc1)c1ccccc12` (stereo not given in full) displayed a median effective dose (ED50) of more than 20 mg/kg. Moreover, the Potentiation in test [2] is 0%.

With `CN[C@H]1CC[C@]2(CC1)OC(c1ccccc1)c1ccccc12` (stereo not given in full), the 50% effective dose (ED50) in test [1] came out at 2 mg/kg. In addition, in test [2], the Potentiation is reported as 0%.

Compound `CN[C@H]1CC[C@]2(CC1)OC(c1ccc(F)cc1)c1ccccc12` (stereo not given in full) displayed a median effective dose (ED50) in test [1] of 20 mg/kg. Also, the Potentiation in test [2] is 0%.

In test [1], `CN[C@H]1CC[C@@]2(CC1)OC(c1ccccc1)c1ccccc12` (stereo not given in full) came in with an ED50 of more than 20 mg/kg. Moreover, in test [2], the Potentiation is 50%.

For `CN[C@H]1CC[C@]2(CC1)OC(c1ccccc1C)c1ccccc12` (stereo not given in full), the ED50 in test [1] is more than 20 mg/kg. In test [2], the Potentiation turned out to be 50%.

Compound `Cc1ccccc1C1O[C@]2(CC[C@@H](N(C)C)CC2)c2ccccc21` (stereo not given in full) had an ED50 in test [1] of more than 20 mg/kg. Further, in test [2], the Potentiation was found to be 0%.

In test [1], `Cc1ccc(C2O[C@]3(CC[C@@H](N(C)C)CC3)c3ccccc32)cc1` (stereo not given in full) showed an ED50 of more than 20 mg/kg. Moreover, the Potentiation in test [2] is on record as 33%.

For `CCC1(c2ccccc2)O[C@]2(CC[C@@H](N(C)C)CC2)c2ccccc21` (stereo not given in full), in test [1], the ED50 was more than 20 mg/kg. Moreover, the Potentiation in test [2] was determined as 0%.

With `CN(C)[C@H]1CC[C@]2(CC1)OC(c1ccc(Cl)cc1)c1ccccc12` (stereo not given in full), in test [1], the 50% effective dose (ED50) was more than 20 mg/kg. In addition, the Potentiation in test [2] was determined as 0%.

In test [1], `CN(C)[C@H]1CC[C@]2(CC1)OC(c1ccc(F)cc1)c1ccccc12` (stereo not given in full) yielded an ED50 of 8.4 mg/kg. In addition, the Potentiation in test [2] is on record as 50%.

With `CN(C)[C@H]1CC[C@]2(CC1)OC(c1ccccc1)c1ccccc12` (stereo not given in full), it took a dose of 3.7 mg/kg to reach the 50% effect level in test [1] (ED50). Further, in test [2], the Potentiation is recorded as 50%.

`CN(C)[C@H]1CC[C@]2(CC1)OC(C)(c1ccccc1)c1ccccc12` (stereo not given in full) yielded an ED50 in test [1] of more than 20 mg/kg. Besides, the Potentiation in test [2] was found to be 0%.

Turning to `CN(C)CCC=C1c2ccccc2CCc2ccccc21` [AMITRIPTYLINE], the values for the ED50 in test [3] and in test [1] were 7.1 mg/kg and 1.5 mg/kg, respectively.

In test [1], `CNCCCN1c2ccccc2CCc2ccccc21` [DESIPRAMINE] registered an ED50 of 0.3 mg/kg.
